Among the data in ChEMBL document CHEMBL4613252 (J Nat Prod, 2020) are IC50 and Activity values, retold here.

Experiment [1] has as its system MDA-MB-231. Nature of the experiment: Cytotoxicity against human MDA-MB-231 cells after 72 hrs by CellTiter 96 Aqueous One Solution reagent based assay. The format is functional, cell-based. The following applies: MDA-MB-231, 72 h.
Experiment [2] relates to HT-29. Nature of the experiment: Cytotoxicity against human HT-29 cells after 72 hrs by CellTiter 96 Aqueous One Solution reagent based assay. It counts as functional, cell-based. As to conditions: HT-29, 72 h.
The test system of experiment [3] is MDA-MB-435. Nature of the experiment: Cytotoxicity against human MDA-MB-435 cells after 72 hrs by CellTiter 96 Aqueous One Solution reagent based assay. The format is functional, cell-based. The following applies: MDA-MB-435, 72 h.
The subject of experiment [4] is OVCAR-3. Nature of the experiment: Cytotoxicity against human OVCAR3 cells after 72 hrs by CellTiter 96 Aqueous One Solution reagent based assay. The format is functional, cell-based. As to conditions: OVCAR-3, 72 h.
Experiment [5] deals with NCI-H1299. The experiment in a line: Inhibition of glucose transporter in human NCI-H1299 cells assessed as reduction in [3H]2-deoxy-D-glucose uptake at 30 uM preincubated for 15 mins followed by [3H]2-deoxy-D-glucose addition and measured after 40 mins by liquid scintillation counting method. The format is cell-based. Put shortly: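 H1299 NSCLC cells (maintained in DMEM, 25 mM glucose, 10% FBS) serum-starved 1.5 h in FBS-free DMEM, then 30 min in glucose-free KRP buffer. Compound at 30 μM final, 15 min; uptake started with 37 MBq/L 2-deoxy-D-[3H]glucose plus 1 mM glucose (final), 40 min. Stopped with PBS, lysate radioactivity counted. Vehicle negative control, WZB117 positive control; n = 3, Student's t-test versus vehicle.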

The nature of experiment [6]: Inhibition of porcine cortex Na+/K+-ATPase using ATP as substrate after 15 mins by ADP-Glo Reagent based method. On the set-up: species or system Sus scrofa. In short, it runs like this:
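Enzyme from porcine cerebral cortex in assay buffer, preincubated with compound in DMSO or DMSO alone; ATP added, 15 min reaction. ADP formed was quantified luminescently: 40 min with ADP-Glo reagent, then 60 min with detection reagent (luciferin/luciferase). Concentration-response over a range of concentrations; IC50 derived; triplicate, three independent experiments.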

SMILES strings stand for the structures. pIC50: −log10 of the molar value. Calls of active or inactive are those of the source. The rule behind the calls is not given here.

With `CC(=O)O[C@H]1[C@@H](OC(C)=O)C[C@H](O[C@H]2[C@@H](OC(C)=O)C[C@H](O[C@H]3[C@@H](OC(C)=O)C[C@H](O[C@H]4CC[C@@]5(C)[C@H](CC[C@@H]6[C@@H]5C[C@@H](OC(C)=O)[C@]5(C)[C@@H](C7=CC(=O)OC7)CC[C@]65O)C4)O[C@@H]3C)O[C@@H]2C)O[C@@H]1C`, the pIC50 in experiment [1] was < 5.00; in experiment [2], < 5.00; in experiment [3], < 5.00; in experiment [4] it was 5.09.

For the molecule `CC(=O)O[C@H]1[C@@H](OC(C)=O)C[C@H](O[C@H]2[C@@H](O)C[C@H](O[C@H]3[C@@H](O)C[C@H](O[C@H]4CC[C@@]5(C)[C@H](CC[C@@H]6[C@@H]5C[C@@H](OC(C)=O)[C@]5(C)[C@@H](C7=CC(=O)OC7)CC[C@]65O)C4)O[C@@H]3C)O[C@@H]2C)O[C@@H]1C`, the pIC50 in experiment [1] was < 5.00; in experiment [2] it was < 5.00; in experiment [3], < 5.00; in experiment [4], 5.21.

For the molecule `C[C@H]1O[C@@H](O[C@H]2[C@@H](O)C[C@H](O[C@H]3[C@@H](O)C[C@H](O[C@H]4CC[C@@]5(C)[C@H](CC[C@@H]6[C@@H]5C[C@@H](O)[C@]5(C)[C@@H](C7=CC(=O)OC7)CC[C@]65O)C4)O[C@@H]3C)O[C@@H]2C)C[C@H](O)[C@@H]1O` [DIGOXIN], the pIC50 was 6.51 in experiment [1], 6.55 in experiment [2], 6.77 in experiment [3] and 6.64 in experiment [6]. Further, the outcome in experiment [5] was inactive.

On to `C[C@]12[C@H](O)CC3=C(CC[C@@H]4C[C@@H](O)CC[C@]34C)[C@H]1CC[C@@H]2C1=CC(=O)OC1`, for which the pIC50 in experiment [1], in experiment [2], in experiment [3] and in experiment [4] was < 5.00 each time.

`C[C@H]1O[C@@H](O[C@H]2[C@@H](O)C[C@H](O[C@H]3[C@@H](O)C[C@H](O[C@H]4CC[C@@]5(C)[C@H](CC[C@@H]6[C@@H]5C[C@@H](O)[C@]5(C)[C@H]([C@@H]7CC(=O)O[C@@H]7O)CC[C@]65O)C4)O[C@@H]3C)O[C@@H]2C)C[C@H](O)[C@@H]1O`: the pIC50 in experiment [1] was < 5.00; in experiment [2], < 5.00; in experiment [3] it was < 5.00; in experiment [4], < 5.00; in experiment [6] it was 3.80.

Take `C[C@]12CC[C@H](O)C[C@H]1CC[C@@H]1[C@@H]2C[C@@H](O)[C@]2(C)[C@@H](C3=CC(=O)OC3)CC[C@]12O` [DIGOXIGENIN]: the pIC50 in experiment [1] is 5.49; in experiment [2], 5.44; in experiment [3], 6.05; in experiment [4] it was 5.62.
